This is a sample that favours compounds with a hit; in the whole collection about 1.6% have one here.
SR-BI uptake up: SR-BI HDL lipid transfer activation | hit rate 0.096% among 320,000 | activation, % at 12.5 µM | CHO ldlA[mSR-BI] cells, DiI-HDL uptake fluorescence, 3 h; 100 = double the neutral-control signal;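 active means mean replicate activation of at least 60% and every replicate at or above 60%; inconclusive means mean or all-replicate condition met, but not both; inactive means mean below 60% and not all replicates reaching 60%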;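 further: 0% = median plate neutral-control signal and 100% = twice that signal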
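Test system: SR-BI-overexpressing, LDLR-lacking CHO cells; Medium: Ham's F12 with 0.5% BSA, HEPES 25 mM, pH 7.4; Schedule: 3 h, 37 °C; Technique: bottom-read fluorescence, 550/595 nm.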
Vif inh: inhibitors of HIV Vif; HEK293T cells, Vif self-association by quenched fluorescence, imaging, 24 h; inhibition, % at 7.49 µM; hit rate 0.35% among 340,000; AID 602346; in the data active means inhibition above about 50%, passing the limit was not always enough; inconclusive means no clear call, values can overlap the other calls; inactive means below about 31%
TAG inh: inhibitors of triacylglycerol accumulation; H9c2 cells, Nile Red lipid (TAG) fluorescence; cells loaded with 200 µM oleic acid; inhibition, % at 12.5 µM; hit rate 0.66% among 230,000;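 active means pattern-corrected inhibition of lipid staining of at least 50% with the nuclear-stain viability signal not falling by more than 50%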;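 further: 0% = DMSO wells and 100% = triacsin C control wells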
SR-BI HDL uptake: mouse SR-BI HDL lipid transfer inhibition. inhibition, % at 12.5 µM. AID 488896. ldlA[mSR-BI] CHO cells, DiI-HDL uptake fluorescence, 3 h. hit rate 0.96% among 320,000. Q61009;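 active means mean replicate inhibition of at least 70% and a set share of replicates each scoring 70 or more; inconclusive means meets just one of the two criteria; inactive means fails both criteria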;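 further: 0% = median of neutral control wells and 100% = median of positive control wells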
Target sequence (Q61009 whole entry, looked up): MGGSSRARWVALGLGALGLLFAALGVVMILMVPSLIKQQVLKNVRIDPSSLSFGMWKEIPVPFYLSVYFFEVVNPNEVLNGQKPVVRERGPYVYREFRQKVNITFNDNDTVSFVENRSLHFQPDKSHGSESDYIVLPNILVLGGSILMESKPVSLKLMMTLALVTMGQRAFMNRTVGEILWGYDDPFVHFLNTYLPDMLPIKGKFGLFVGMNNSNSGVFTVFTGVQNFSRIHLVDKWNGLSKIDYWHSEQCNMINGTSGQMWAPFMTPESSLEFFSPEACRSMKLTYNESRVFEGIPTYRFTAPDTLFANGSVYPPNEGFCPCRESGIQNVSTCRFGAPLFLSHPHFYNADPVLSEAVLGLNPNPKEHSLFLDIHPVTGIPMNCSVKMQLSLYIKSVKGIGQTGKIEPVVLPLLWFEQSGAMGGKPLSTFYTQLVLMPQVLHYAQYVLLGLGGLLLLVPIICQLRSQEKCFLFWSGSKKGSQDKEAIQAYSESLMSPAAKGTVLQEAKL
A1 inh: inhibitors of the anti-apoptotic protein A1, read as caspase activation | MEF A1-2A-BIM cells, Caspase-Glo 3/7 luminescence, 3 h; percent of clofoctol response, vehicle zero | caspase activation, % (no concentration beside the values) | AID 2462 | hit rate 0.066% among 330,000;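 active means over half of replicate activation scores above 10%, or exactly half above 10 with the replicate mean above 10; inconclusive means replicate mean below 10 yet half the replicates above 10; inactive means over half of replicates below 10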
* hit, by the source's call; i = inactive; ? = inconclusive; nt = no result shown.

SMILES	SR-BI uptake up	Vif inh	TAG inh	SR-BI HDL uptake	A1 inh
C/C(=N\NC(=O)c1cccc(N/N=C(\C)c2ccncc2)c1)c1ccncc1	-61	10	-11	61	0
CC/C(=N/Nc1cccc(C)c1)c1cnnc(SC)n1	-71	82*	nt	?	1
CC[n+]1c(/C=C2\Sc3ccccc3N2C)ccc2cccc(C)c21	-76	nt	-3	76*	nt
C/C(=N\NC(=S)Nc1cc(S(=O)(=O)N2CCOCC2)ccc1Cl)c1ccc(N2CCOCC2)cc1	-102	3	15	102*	0
O=C(/C=C/c1ccc(O)cc1)c1ccc(NC2=C(N3CCCCC3)C(=O)c3ccccc3C2=O)cc1	-90	-2	nt	90*	-2
Cc1ccc(NC(=O)COC(=O)C2(C)CC2(Cl)Cl)cc1S(=O)(=O)N1CCOCC1 (configuration not stated)	-12	-2	-13	12	nt
CCc1noc(C)c1C(=O)NNC(=O)c1ccc(Br)cc1	28	10	0	-28	0
Cc1cccc2sc(N(CCCN(C)C)C(=O)c3ccc(S(=O)(=O)N4CCc5ccccc5C4)cc3)nc12	29	-2	17	-29	2
COc1ccccc1/C=N/NC(=O)c1[nH]c(C)c(C(=O)N/N=C/c2ccccc2OC)c1C	-83	-9	nt	83*	0
COc1ccc(C2NCCc3c2[nH]c2ccccc32)cc1COc1ccc(F)cc1 (configuration not stated)	10	nt	115*	-10	1
Cc1ccc(/C=C/C(=O)c2ccc([N+](=O)[O-])o2)cc1	nt	nt	nt	nt	7.9*
Cc1ccc(C(C)C)c(OCc2ccc(C(=O)N/N=C/c3ccc(O)c(O)c3)cc2)c1	-82	-1	nt	82*	0
Cc1ccc(CN2C(=O)C(C)Oc3ccc(C)cc32)cc1 (configuration not stated)	nt	-4	8	nt	nt
CC(C)Cc1cc(C(=O)Nc2ccccc2)c2ccccc2n1	-70	0	-7	70*	0
CC(C)(C)c1ccc(S(=O)(=O)NC(=O)C2(C)CCN2C(=O)C2CC2)cc1 (configuration not stated)	nt	-6	-11	nt	nt
O=C(Cc1n[nH]c(=O)c2ccccc12)OCC(=O)c1ccc(OC(F)F)cc1OC(F)F	-5	-2	-5	5	0
COc1cccc(NC(=O)CN2C(=O)COc3ccc(S(=O)(=O)N4CCC(C)CC4)cc32)c1	1	-5	nt	-1	0
Cc1ccc(-c2csc(=Nc3cccnc3)n2CCCN2CCCC2=O)cc1C	74*	6	-4	-74	-1
Cc1cc(C)nc(SCC(=O)OC(C)C(=O)Nc2ccccc2)n1 (configuration not stated)	62*	3	-3	-62	1
CCOC(=O)CNC(=O)N1CCc2ccc(NC(=O)c3ccccc3Cl)cc2C1	-96	9	nt	96*	1
COc1cc(C(=O)Nc2ccc(N3CCCS3(=O)=O)cc2)c([N+](=O)[O-])cc1OC	-81	-4	18	81*	0
COc1ccc(N2C(=S)NC3N2C(=S)NC3(C)c2ccccc2)cc1 (configuration not stated)	-18	6	7	18	-7
COc1ccc(NC(=O)N(C)[C@H]2C[C@H]3c4[nH]c5ccc(-c6ccc(OC)cc6)cc5c4CCN3C(=O)[C@H]2[C@H](C)O)cc1	nt	0	24	nt	nt
O=C(C1CCN(c2nnc(-n3cccc3)s2)CC1)N1CCN(c2cccc(C(F)(F)F)c2)CC1	-72	nt	11	72*	-1
C=CCN1CC(=O)N2C(c3ccccc3)c3[nH]c4ccccc4c3C[C@H]2C1=O (some centres not stated)	-78	-8	nt	78*	0
SMILES	SR-BI uptake up	Vif inh	TAG inh	SR-BI HDL uptake	A1 inh
CC(=O)N(C)c1ccc(NCc2cc(=O)oc3cc(C)c(O)cc23)cc1	nt	6	nt	nt	0
COc1ccccc1-c1cnc(C(O)c2cccc(F)c2)[nH]1 (configuration not stated)	nt	-1	2	nt	nt
COc1cc(/C=N/n2c(-c3ccccc3)n[nH]c2=S)ccc1O	nt	-2	-2	nt	0
Cc1ccc(NC(=O)COC(=O)Cc2c[nH]c3ccccc23)cc1C	17	?	-3	-17	nt
Oc1cccc(/C=N/Nc2cc(N3CCOCC3)nc(N3CCOCC3)n2)c1	nt	-2	121	nt	0
Cc1cc(C)c2nc(SCC(=O)N3CC(=O)Nc4ccccc43)c(C#N)cc2c1	-22	19	54*	22	0
CCCCCC(=O)Nc1nc(C)c(-c2csc(Nc3cc(Cl)ccc3OC)n2)s1	-79	-7	-1	79*	0
Cc1cc(C)c(C(=O)NNC(=O)c2cccnc2)c(C)c1	20	-6	nt	-20	0
COc1cc(C#Cc2c(-c3cncn3C)n(C)c3ccc(-c4ccc(OC)nc4)cc23)cc(OC)c1	29	4	103*	-29	1
O=C(Nc1ccc(O)c2c(=O)cc(-c3cccc(Cl)c3)oc12)c1cccc(Cl)c1	-54	0	19	54	15*
CCCCCc1cc(=O)oc2c(C(CCN3CCCC(C)C3)c3ccc(N(C)C)cc3)c(OC)cc(OC)c12 (configuration not stated)	1	0	107*	-1	0
CC(C)(C)OC(=O)NCCc1nnc(S(=O)(=O)Cc2ccc(Cl)cc2Cl)o1	26	-1	-5	-26	5.9*
C=COC(=O)NC1CCc2cc(OC)c(OC)c(OC)c2-c2ccc(SC)c(=O)cc21 (configuration not stated)	9	17	22	-9	nt
CCCCNC(=O)c1ccc(Cn2c(=S)[nH]c3c([nH]c4ccc(OC)cc43)c2=O)cc1	-36	22	19	36	51*
COc1cc(OC)nc(NC(=O)NS(=O)(=O)c2ccccc2Cl)n1	nt	-1	1	nt	0
COc1cc(OC)c(OC)cc1CNc1cc(C)ccc1OC	-72	-6	nt	72*	0
O=C(N/N=C/c1ccc[nH]1)c1sc2ccccc2c1Cl	-75	-9	nt	75*	-2
Cc1c(Cl)cccc1NC(=O)CSc1nc(=O)n(CCCN2CCOCC2)c2c1CCCC2	nt	3	1	nt	nt
COCCCNC(=O)Cn1c(=O)n(Cc2ccc(C(=O)NCCc3ccc(OC)c(OC)c3)cc2)c(=O)c2ccccc21	-88	-2	-9	88*	0
Cc1cc(=O)oc2c1ccc1oc(/C(=N/O)c3ccccc3)c(C)c12	516*	-4	-59	i	0
COc1ccccc1/C=C/C(=O)Nc1ccc2c(c1)CCC2	-72	-1	nt	72*	-1
COCCNC(=O)CN1C(=O)/C(=C/c2ccccc2)Oc2ccc(C(C)(C)C)cc21	-13	nt	nt	13	0
COC(=O)c1c(NC(=O)c2c(-c3ccccc3Cl)noc2C)sc2c1CCC2	-50	-17	-10	50	-2
COc1ccc(-c2cn3c(C)c(C(=O)Nc4cccc(NC(C)=O)c4)sc3n2)cc1	-57	-27	nt	57	0
CCOc1nc(C)nc(NC(=O)NS(=O)(=O)c2ccccc2Cl)n1	61*	15	6	-61	1
CC(=O)Nc1ccc2nc(NC(=O)COc3cccc(C)c3)sc2c1	-13	-6	-10	13	1

Source: PubChem BioAssay
